ChEMBL document CHEMBL5136969, “A niclosamide-tobramycin hybrid adjuvant potentiates cefiderocol against P. aeruginosa” (2021)
The source made the active and inactive calls.

Legend:
Pseudomonas aeruginosa [1] = assay: Potentiation of ciprofloxacin-induced antibiotic activity against Pseudomonas aeruginosa PAO1 assessed as MIC fold reduction at 8 ug/ml after 18 hrs by microbroth dilution method; assay type: functional; details: dose 8 µg/ml
Method in brief: (§1)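 Adjuvant held at a fixed 8 μg/mL while the antibiotic was 2-fold serially diluted in Mueller-Hinton broth (MHB), per CLSI microbroth dilution. Overnight cultures were adjusted in saline to 0.5 McFarland, then diluted 1:50 in MHB to about 5 × 10^5 CFU/mL final, and incubated 18 h at 37 °C. MIC was the lowest concentration with no visible turbidity, confirmed at 590 nm. Fold potentiation = MIC alone / MIC with adjuvant.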

Acinetobacter baumannii [2] = assay: Potentiation of ciprofloxacin-induced antibiotic activity against Acinetobacter baumannii ATCC 17978 assessed as MIC fold reduction at 8 ug/ml after 18 hrs by microbroth dilution method; assay type: functional; details: dose 8 µg/ml; method in brief: as §1
Acinetobacter baumannii [3] = assay: Potentiation of tobramycin-induced antibiotic activity against Acinetobacter baumannii ATCC 17978 assessed as MIC fold reduction at 8 ug/ml after 18 hrs by microbroth dilution method; assay type: functional; details: dose 8 µg/ml
Acinetobacter baumannii [4] = assay: Potentiation of piperacilin-induced antibiotic activity against Acinetobacter baumannii ATCC 17978 assessed as MIC fold reduction at 8 ug/ml after 18 hrs by microbroth dilution method; assay type: functional; details: dose 8 µg/ml
Acinetobacter baumannii [5] = assay: Potentiation of cefotaxime-induced antibiotic activity against Acinetobacter baumannii ATCC 17978 assessed as MIC fold reduction at 8 ug/ml after 18 hrs by microbroth dilution method; assay type: functional; details: dose 8 µg/ml
Method in brief: (§2)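 Initial screen in MHB using a fixed 8 μg mL−1 of adjuvant combined with each antibiotic under 2-fold dilution. Broth microdilution used about 5 × 10^5 CFU/mL at 37 °C for 18 h, with visible turbidity read and confirmed at 590 nm. Fold-potentiation = antibiotic MIC alone ÷ antibiotic MIC with adjuvant.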

Pseudomonas aeruginosa [6] = assay: Potentiation of ceftazidime-induced antibiotic activity against Pseudomonas aeruginosa PAO1 assessed as MIC fold reduction at 8 ug/ml after 18 hrs by microbroth dilution method; assay type: functional; details: dose 8 µg/ml; method in brief: as §1
Acinetobacter baumannii [7] = assay: Potentiation of ceftolozane-induced antibiotic activity against Acinetobacter baumannii ATCC 17978 assessed as MIC fold reduction at 8 ug/ml after 18 hrs by microbroth dilution method; assay type: functional; details: dose 8 µg/ml; method in brief: as §1
Pseudomonas aeruginosa [8] = assay: Potentiation of linezolid-induced antibiotic activity against Pseudomonas aeruginosa PAO1 assessed as MIC fold reduction at 8 ug/ml after 18 hrs by microbroth dilution method; assay type: functional; details: dose 8 µg/ml; method in brief: as §1
Pseudomonas aeruginosa [9] = assay: Potentiation of cindamycin-induced antibiotic activity against Pseudomonas aeruginosa PAO1 assessed as MIC fold reduction at 8 ug/ml after 18 hrs by microbroth dilution method; assay type: functional; details: dose 8 µg/ml; method in brief: as §1
Acinetobacter baumannii [10] = assay: Potentiation of pleuromutilin-induced antibiotic activity against Acinetobacter baumannii ATCC 17978 assessed as MIC fold reduction at 8 ug/ml after 18 hrs by microbroth dilution method; assay type: functional; details: dose 8 µg/ml
Pseudomonas aeruginosa [11] = assay: Potentiation of sulfamethoxazole-induced antibiotic activity against Pseudomonas aeruginosa PAO1 assessed as MIC fold reduction at 8 ug/ml after 18 hrs by microbroth dilution method; assay type: functional; details: dose 8 µg/ml
Staphylococcus aureus = assay: Antibacterial activity against methicillin-resistant Staphylococcus aureus ATCC 33592 assessed as reduction in bacterial growth after 18 hrs by microbroth dilution method; assay type: functional
Method in brief: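 Broth microdilution per CLSI in Mueller-Hinton broth (MHB). Overnight cultures were adjusted to 0.5 McFarland in saline, diluted 1:50 in MHB, and added at about 5 × 10^5 CFU/mL final to equal volumes of 2-fold serial dilutions of agent. Incubation was 18 h at 37 °C. MIC was the lowest concentration with no visible turbidity, confirmed by absorbance at 590 nm.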

Enterococcus faecalis = assay: Antibacterial activity against Enterococcus faecalis ATCC 29212 assessed as reduction in bacterial growth after 18 hrs by microbroth dilution method; assay type: functional
Method in brief: (§3)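 CLSI microbroth dilution in MHB. Overnight cultures were adjusted to 0.5 McFarland in saline, diluted 1:50, and inoculated at about 5 × 10^5 CFU/mL. Agents were 2-fold serially diluted and incubated 18 h at 37 °C. MIC is the lowest concentration without visible turbidity, confirmed by absorbance at 590 nm. Medium with and without cells served as controls.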

Pseudomonas aeruginosa [12] = assay: Potentiation of ceftolozane-induced antibiotic activity against MDR clinical isolate Pseudomonas aeruginosa PA259 assessed as MIC fold reduction at 8 ug/ml after 18 hrs by microbroth dilution method; assay type: functional, organism-based; details: dose 8.0 µg/ml; method in brief: as §1
Pseudomonas aeruginosa [13] = assay: Potentiation of ceftolozane-induced antibiotic activity against MDR clinical isolate Pseudomonas aeruginosa PA260 assessed as MIC fold reduction at 8 ug/ml after 18 hrs by microbroth dilution method; assay type: functional, organism-based; details: dose 8.0 µg/ml; method in brief: as §1
Pseudomonas aeruginosa [14] = assay: Potentiation of ceftolozane-induced antibiotic activity against MDR clinical isolate Pseudomonas aeruginosa PA264 assessed as MIC fold reduction at 8 ug/ml after 18 hrs by microbroth dilution method; assay type: functional, organism-based; details: dose 8.0 µg/ml; method in brief: as §1
Pseudomonas aeruginosa [15] = assay: Potentiation of cefiderocol-induced antibiotic activity against MDR clinical isolate Pseudomonas aeruginosa PA264 assessed as MIC fold reduction at 8 ug/ml after 18 hrs by microbroth dilution method; assay type: functional, organism-based; details: dose 8.0 µg/ml; method in brief: as §2
Pseudomonas aeruginosa [16] = assay: Antibacterial activity against colistin-resistant clinical isolate Pseudomonas aeruginosa PA114228 assessed as reduction in bacterial growth after 18 hrs in presence of cefiderocol by microbroth dilution method; assay type: functional
Method in brief: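 Checkerboard in MHB (iron-replete, not iron-depleted CAMHB). Cefiderocol was 2-fold serially diluted along one axis and the adjuvant along the other. Inoculum was 0.5 McFarland diluted 1:50, about 5 × 10^5 CFU/mL final. Incubation was 18 h at 37 °C, with turbidity read visually and confirmed at 590 nm. FIC was the MIC in combination over the MIC alone for each agent, and the FIC index was their sum. Cut-offs were ≤0.5 synergy, >0.5–4 additive, >4 antagonism.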

Acinetobacter baumannii [17] = assay: Antibacterial activity against Acinetobacter baumannii AB92247 assessed as reduction in bacterial growth after 18 hrs by microbroth dilution method; assay type: functional; method in brief: as §3
Acinetobacter baumannii [18] = assay: Antibacterial activity against Acinetobacter baumannii LAC-4 assessed as potentiation of cefiderocol antibacterial activity by measuring FIC after 18 hrs by microbroth dilution method; assay type: functional
Method in brief: (§4)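 Checkerboard in Mueller-Hinton broth: cefiderocol 2-fold diluted on one axis, adjuvant 2-fold on the other. Overnight cultures were adjusted to 0.5 McFarland in saline, diluted 1:50 in MHB, and inoculated at about 5 × 10^5 CFU/mL. Incubation was 18 h at 37 °C. Turbidity was read visually and confirmed at 590 nm. FIC index = FIC of antibiotic + FIC of adjuvant; ≤0.5 synergy, >4 antagonism.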

Enterobacter cloacae [19] = assay: Antibacterial activity against Enterobacter cloacae 117029 assessed as reduction in bacterial growth after 18 hrs by microbroth dilution method; assay type: functional; method in brief: as §3
Escherichia coli [20] = assay: Antibacterial activity against Escherichia coli 107115 assessed as reduction in bacterial growth after 18 hrs in presence of cefiderocol by microbroth dilution method; assay type: functional; method in brief: as §4
Enterobacter cloacae [21] = assay: Antibacterial activity against Enterobacter cloacae 121187 assessed as reduction in bacterial growth after 18 hrs in presence of cefiderocol by microbroth dilution method; assay type: functional; method in brief: as §4
Escherichia coli [22] = assay: Antibacterial activity against Escherichia coli 107115 assessed as potentiation of cefiderocol antibacterial activity by measuring FIC after 18 hrs by microbroth dilution method; assay type: functional; method in brief: as §4

NC[C@H]1O[C@H](O[C@H]2[C@H](OCCCCc3cn(-c4ccc(NC(=O)c5cc(Cl)ccc5O)cc4)nn3)[C@@H](O[C@H]3O[C@H](CO)[C@@H](O)[C@H](N)[C@H]3O)[C@H](N)C[C@@H]2N)[C@H](N)C[C@@H]1O
fold change (FC) (Pseudomonas aeruginosa [1]): 4 | fold change (FC) (Acinetobacter baumannii [2]): 4 | fold change (FC) (Acinetobacter baumannii [3]): 4 | fold change (FC) (Acinetobacter baumannii [4]): 4 | fold change (FC) (Acinetobacter baumannii [5]): 4 | fold change (FC) (Pseudomonas aeruginosa [6]): 4 | fold change (FC) (Acinetobacter baumannii [7]): 4 | fold change (FC) (Pseudomonas aeruginosa [8]): 4 | fold change (FC) (Pseudomonas aeruginosa [9]): 4 | fold change (FC) (Acinetobacter baumannii [10]): 4 | fold change (FC) (Pseudomonas aeruginosa [11]): 4 | MIC (Staphylococcus aureus): > 128 µg/mL | MIC (Enterococcus faecalis): > 128 µg/mL | Activity (Pseudomonas aeruginosa [12]): Active | Activity (Pseudomonas aeruginosa [13]): Active | Activity (Pseudomonas aeruginosa [14]): Active | Activity (Pseudomonas aeruginosa [15]): Active | MIC (Pseudomonas aeruginosa [16]): 16 µg/mL | MIC (Acinetobacter baumannii [17]): > 128 µg/mL | FIC (Acinetobacter baumannii [18]): 1 | MIC (Enterobacter cloacae [19]): > 128 µg/mL | MIC (Escherichia coli [20]): 0.25 µg/mL | MIC (Enterobacter cloacae [21]): 0.25 µg/mL | FIC (Escherichia coli [22]): 0.5
